PostGolgi yeast = growth inhibition of a yeast mutant, post-Golgi transport screen; post-Golgi transport phenotypic cell assay; inhibition, % at 10 µM; 0.9% of 98,000 active; AID 739;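 also: yeast cells grown in 1536-well plates; yeast grown about 18 h at 30C before absorbance read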
PostGolgi ctrl = yeast control strain growth, post-Golgi counter-screen. efflux-deficient yeast background strain, growth absorbance A615, 16 h. inhibition, % at 10 µM. 5% of 98,000 active. AID 738
EphB4 antag = antagonists of human EphB4-ephrin-B2 interaction. EphB4 LBD / TNYL-RAW-Alexa532 peptide, fluorescence polarization. inhibition, % at 7 µM. 0.15% of 97,000 active. AID 720;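 active = inhibition above the screen-wide mean inhibition plus 3 SD, cut at about 15% in these data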
Target sequence (P54760 whole entry, looked up, the tested form may be a part): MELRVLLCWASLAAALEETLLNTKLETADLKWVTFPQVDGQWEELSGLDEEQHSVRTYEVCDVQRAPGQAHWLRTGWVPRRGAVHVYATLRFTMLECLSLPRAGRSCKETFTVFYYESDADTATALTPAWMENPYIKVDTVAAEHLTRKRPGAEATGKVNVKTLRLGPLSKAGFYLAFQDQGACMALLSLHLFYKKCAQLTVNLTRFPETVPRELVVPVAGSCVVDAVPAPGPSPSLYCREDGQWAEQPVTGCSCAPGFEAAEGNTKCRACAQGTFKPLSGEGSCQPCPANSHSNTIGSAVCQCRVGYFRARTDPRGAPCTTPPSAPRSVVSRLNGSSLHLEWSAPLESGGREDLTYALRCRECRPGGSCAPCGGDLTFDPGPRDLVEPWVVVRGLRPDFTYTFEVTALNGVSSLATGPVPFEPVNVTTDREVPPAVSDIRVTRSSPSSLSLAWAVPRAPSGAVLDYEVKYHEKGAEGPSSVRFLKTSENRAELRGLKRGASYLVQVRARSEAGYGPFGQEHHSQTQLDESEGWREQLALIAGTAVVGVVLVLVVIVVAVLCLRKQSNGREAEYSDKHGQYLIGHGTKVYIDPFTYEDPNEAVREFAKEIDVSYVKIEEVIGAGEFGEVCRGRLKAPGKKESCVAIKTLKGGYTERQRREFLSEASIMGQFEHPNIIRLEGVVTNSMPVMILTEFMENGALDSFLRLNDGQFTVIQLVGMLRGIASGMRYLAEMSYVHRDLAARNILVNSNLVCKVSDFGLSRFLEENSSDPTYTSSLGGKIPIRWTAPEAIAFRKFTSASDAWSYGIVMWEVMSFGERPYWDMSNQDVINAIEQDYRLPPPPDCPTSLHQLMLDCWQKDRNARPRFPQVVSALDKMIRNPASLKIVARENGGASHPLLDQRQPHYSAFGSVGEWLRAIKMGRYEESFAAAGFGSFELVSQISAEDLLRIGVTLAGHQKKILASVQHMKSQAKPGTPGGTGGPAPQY
tolC growth inh = growth inhibitors of E. coli BW25113 tolC mutant; growth inhibition, % at 10 µM (by protocol); 2.2% of 65,000 active; AID 573; OD615;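 active = growth inhibition at or above a cutoff equal to the mean over every tested compound plus 3 SD, cut at about 60% in these data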;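 also: growth measured after 20 h incubation at 37 °C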
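Test system – E. coli BW25113 ΔtolC::kan, tolC deletion mutant strain · Detection – OD at 615 nm · Buffer or medium – LB with kanamycin 50 µg/mL · Times – 20 h compound exposure of bacteria at 37 °C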
E coli WT exp = growth inhibitors of E. coli BW25113 wild type | growth inhibition, % at 100 µM | AID 710 | 0.15% of 98,000 active | OD600 absorbance;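 active = growth inhibition above about 50% at one test dose, limit read from the data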;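 also: growth measured after 20 h incubation at 37 °C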
Large screens that a line does not name were inactive. An excerpt weighted towards active compounds, which were near 6% of everything screened. Rule as the data show it, unless noted: active = inhibition above about 30%; inactive = the rest.

COc1ccc(OC)c(C(=O)CSc2nnc(Cc3cccs3)n2CCc2ccccc2)c1	none (no result: tolC growth inh)
Cc1cccc(-c2noc(CN(C)S(=O)(=O)c3cc(Cl)ccc3Cl)n2)c1	none
Cc1[nH]nc(-c2ccc(O)cc2O)c1-c1ccc(Cl)cc1	PostGolgi ctrl 85.4, tolC growth inh 100.0
NS(=O)(=O)c1ccc(Nc2nc(-c3ccc(O)cc3O)cs2)cc1	none (no result: tolC growth inh)
CCCCOc1ccc(C(=O)NCc2ccccn2)cc1	PostGolgi ctrl 35
Cc1ccc(OCc2nc(C#N)c(NCCCn3ccnc3)o2)cc1	none
O/N=C\c1cccn1-c1ccc(Br)cc1	none (no result: tolC growth inh)
O=c1c2[nH]c3ccccc3c2ncn1C1CCCCC1	PostGolgi yeast 34.0
CCOC(=O)c1ccc(NC(=O)CC2COc3ccccc3O2)cc1 (centres undefined)	PostGolgi ctrl 31.9
Clc1ccc2ncc(-c3nnnn3-c3ccccc3)c(-c3ccccc3)c2c1	PostGolgi ctrl 36 (no result: tolC growth inh)
N#CCc1ccc(NC(=O)Nc2cccc(Cl)c2)cc1	PostGolgi ctrl 31
CC1=CC(C)(C)N(C(=O)c2ccccc2)c2ccc(C)cc21	none (no result: tolC growth inh)
O=C(Nc1nc2n(n1)C(c1ccc(Cl)cc1)CC(c1ccc(Cl)cc1)N2)c1ccco1 (centres undefined)	EphB4 antag 21, tolC growth inh 61
Cc1ccc(CNC(=O)C(C)OC(=O)c2cccs2)cc1 (centres undefined)	none (no result: tolC growth inh)
Cc1cc(C)nc(NC(=NCCc2c[nH]c3ccccc23)NC(=O)c2ccco2)n1	PostGolgi ctrl 42
Cc1ccccc1-n1c(C)cc(/C=N/Nc2ccc([N+](=O)[O-])cn2)c1C	none (no result: tolC growth inh)
O=C(Nc1nnc(-c2ccccc2Cl)o1)c1nc2ccccc2s1	none (no result: tolC growth inh)
CC12CCC(C(=O)N(NC(=O)c3cc(Cl)ccc3O)C1=O)C2(C)C (centres undefined)	none (no result: tolC growth inh)
CS(=O)(=O)Nc1ccccc1C(=O)N1CCN(c2ccccc2)CC1	none (no result: tolC growth inh)
COc1cccc(N2CCN(c3c(C#N)c(C(F)(F)F)nn3C)CC2)c1	PostGolgi ctrl 50.7 (no result: tolC growth inh)
CCOC(=O)CC(=O)CSc1ccc2nnc(-c3cccc(F)c3)n2n1	none
CCOC(=O)c1nn(-c2ccccc2)c(C#N)c1NC(=O)c1nn(CC)cc1Br	PostGolgi ctrl 44
COc1nc2ccc(C)cc2cc1-c1noc(-c2ccccc2)n1	PostGolgi ctrl 31 (no result: tolC growth inh)
CCOC(=O)c1sc2nc3n(c(=O)c2c1C)CCCCC3	PostGolgi ctrl 30
CCCCN(CCCC)S(=O)(=O)c1ccc(NC(=O)Cc2cccs2)cc1	none (no result: tolC growth inh)
N#Cc1ccccc1NC(=O)Nc1cccc(Cl)c1	none
Cc1ccc(C(=O)N2c3ccc(F)cc3CCC2C)o1 (centres undefined)	none
Cc1ccc2[nH]c(=O)c(CN(Cc3ccc4c(c3)OCO4)Cc3nnnn3C3CCCC3)cc2c1	tolC growth inh 62 (no result: EphB4 antag)
CC(=O)NS(=O)(=O)c1ccc(NC(=S)NC(=O)C(C)C)cc1	PostGolgi ctrl 36 (no result: tolC growth inh)
CC1Cc2ccccc2N1C(=O)CSc1nnnn1Cc1ccccc1 (centres undefined)	none (no result: EphB4 antag)
COc1ccc2oc(C(=O)C3CC3)c(NC(=O)CCCN3C(=O)c4ccccc4C3=O)c2c1	none (no result: PostGolgi yeast, PostGolgi ctrl, EphB4 antag, E coli WT exp)
c1ccc(-c2nc3nonc3nc2-c2ccccc2)cc1	PostGolgi ctrl 31
COC(=O)c1ccc(CSc2ccc3nnc(-c4cccc(F)c4)n3n2)o1	PostGolgi ctrl 41.1
COc1ccc2nc(Nc3nc(C)c(CCC(C)C)c(=O)[nH]3)nc(C)c2c1	PostGolgi ctrl 31
C[C@H]1C[C@@H]2[C@H]([C@@H](O)C[C@@]3(C)[C@H]2CC[C@]3(O)C(=O)CO)[C@@]2(C)C=CC(=O)C=C12	none (no result: PostGolgi yeast, PostGolgi ctrl, EphB4 antag, E coli WT exp)
O=C(NCCCn1ccnc1)Nc1cccc(Cl)c1	PostGolgi ctrl 35.7
O=C(COc1ccccc1Cl)N1CCN(c2ccc([N+](=O)[O-])c(N3CCOCC3)c2)CC1	none (no result: tolC growth inh)
CC(C)N(Cc1nc(-c2ccccc2)no1)S(=O)(=O)c1ccccc1	none
CCCC(C)NC1=NCCCCC1 (centres undefined)	none (no result: tolC growth inh)
Nc1c(C(O)(C(F)(F)F)C(F)(F)F)cc(C(O)(C(F)(F)F)C(F)(F)F)c2ccccc12	none (no result: PostGolgi yeast, PostGolgi ctrl, tolC growth inh, E coli WT exp)
Oc1ccccc1Cn1c(-c2ccccc2O)nc2ccccc21	none
CCCN=C(C)c1c(-c2ccccc2)[nH]n(-c2nc3ccccc3s2)c1=O	PostGolgi ctrl 31.9 (no result: tolC growth inh)
Cc1ccc(C2=N/C(=C\c3cccs3)C(=O)N2Nc2ccccc2)cc1	PostGolgi ctrl 31.9 (no result: tolC growth inh)
CC1CN(C(=O)Nc2ccc3snnc3c2)c2ccccc21 (centres undefined)	PostGolgi ctrl 30.1 (no result: EphB4 antag)
CCOC(=O)c1cnc(-n2cc(C)cn2)nc1Nc1ccccc1OCC	tolC growth inh 68
CC(=O)N1CN(CCCn2ccnc2)Cc2c1sc1c2CCCC1	none
CC(=O)N1CCc2cc(S(=O)(=O)NCCC(=O)N3CCc4ccccc4C3)ccc21	none
FC(F)C(F)(F)C(F)(F)C(F)(F)c1cc(-c2ccccc2)n[nH]1	PostGolgi ctrl 46 (no result: EphB4 antag)
COc1ccccc1-c1cc(C(F)(F)F)nc(N2CCCC2)n1	none
Cc1ccc(O)c(C(=O)CC(=O)c2cccc(F)c2)c1	PostGolgi ctrl 34, tolC growth inh 100 (no result: EphB4 antag)
O=S(=O)(c1ccc(S(=O)(=O)N2CCCC2)cc1)N1CCCCCC1	none
CC(=O)c1cc2c(cc1NC(=O)C1CC1)OCO2	none (no result: PostGolgi yeast, PostGolgi ctrl, tolC growth inh, E coli WT exp)
CCc1cccc(CC)c1NC(=O)CSc1nc2ccc(N3C(=O)C4C5C=CC(C5)C4C3=O)cc2s1 (centres undefined)	PostGolgi ctrl 30.1 (no result: tolC growth inh)
O=C(c1ccc(C(=O)N2CCCc3ccccc32)s1)N1CCCc2ccccc21	PostGolgi yeast 105.4, PostGolgi ctrl 100.3 (no result: tolC growth inh)
CCOC(=O)c1c(-c2ccc(C)c(C)c2)csc1NC(=O)C1CC=CCC1C(=O)O (centres undefined)	PostGolgi ctrl 33 (no result: tolC growth inh)
N#Cc1cc(N)ccc1Sc1ccccc1	none (no result: tolC growth inh)
CCCSc1nc(NCc2ccco2)c2c3c(sc2n1)COC(C)(C)C3	PostGolgi ctrl 47.1 (no result: tolC growth inh)
O=C(OCc1ccccc1)c1cn(-c2ccccc2)nc1-c1ccncc1	PostGolgi ctrl 37 (no result: tolC growth inh)
CC(C)Sc1nc(N2CCOCC2)c2c3c(sc2n1)COC(C)(C)C3	PostGolgi ctrl 43 (no result: tolC growth inh)
Cc1n[nH]c(C)c1S(=O)(=O)N1CCCC(C(=O)N2CCN(c3ccc(Cl)cc3)CC2)C1 (centres undefined)	PostGolgi ctrl 44
Cc1cccc(OCCCCc2c(C)n[nH]c2C)c1C	PostGolgi ctrl 37.5, tolC growth inh 100.0
Nc1nc(CSc2nnnn2-c2ccccc2)nc(N2CCCc3ccccc32)n1	PostGolgi ctrl 57
Cc1nn(Cc2ccc(C(=O)N3c4ccc(F)cc4CCC3C)o2)c(C)c1Br (centres undefined)	tolC growth inh 96.5
CCNC(=O)[C@@H]1CCCN1C(=O)[C@H](CCCN=C(N)N)NC(=O)[C@H](CC(C)C)NC(=O)[C@@H](CC(C)C)NC(=O)[C@H](Cc1ccc(O)cc1)NC(=O)[C@H](CO)NC(=O)[C@H](Cc1c[nH]c2ccccc12)NC(=O)[C@H](Cc1cnc[nH]1)NC(=O)[C@@H]1CCC(=O)N1	none (no result: PostGolgi yeast, PostGolgi ctrl, EphB4 antag, E coli WT exp)
CN1CCN(c2nc(-c3ccco3)cc(C(F)(F)F)n2)CC1	none (no result: tolC growth inh)
CCN(CCNC(=O)C1CCN(S(C)(=O)=O)CC1)c1ccccc1	none
O=C1CCCc2nc3nc4ccccc4n3cc21	tolC growth inh 92.9
O=C(CSc1nc2ccccc2[nH]1)Nc1cc(C(F)(F)F)ccc1N1CCOCC1	tolC growth inh 100

Assay outcomes (PubChem)
